Test results as given in ChEMBL document CHEMBL1134337, “Behavioral approach to nondyskinetic dopamine antagonists: identification of seroquel” (J Med Chem, 2001).

Legend:
[1] = test system: Mus musculus; assay: Antagonism of apomorphine induced climbing was determined in female swiss -Wbster mice after (ip) administration of 80 mg/kg; format: functional
Method in brief: (§1)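 Female Swiss-Webster mice (about 20 g) were fasted about 24 h, then given test compound or vehicle ip or po (N = 20 per group). Vehicle was 0.5% w/w hydroxypropylmethylcellulose with 0.1% w/w Tween 80 in water. After 30 min, mice received apomorphine HCl 1.25 mg/kg sc. At 13 min, each mouse was watched for 1 min; score was mean of highest and lowest rung of 27. Groups were compared with vehicle by Student's t-test.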

[2] = target: D(2) dopamine receptor (Rattus norvegicus) (UniProt P61169); assay: Binding affinity at dopamine receptor D2 from rat by spiropiperidone displacement.
D(2) dopamine receptor (Rattus norvegicus), sequence (P61169 whole entry): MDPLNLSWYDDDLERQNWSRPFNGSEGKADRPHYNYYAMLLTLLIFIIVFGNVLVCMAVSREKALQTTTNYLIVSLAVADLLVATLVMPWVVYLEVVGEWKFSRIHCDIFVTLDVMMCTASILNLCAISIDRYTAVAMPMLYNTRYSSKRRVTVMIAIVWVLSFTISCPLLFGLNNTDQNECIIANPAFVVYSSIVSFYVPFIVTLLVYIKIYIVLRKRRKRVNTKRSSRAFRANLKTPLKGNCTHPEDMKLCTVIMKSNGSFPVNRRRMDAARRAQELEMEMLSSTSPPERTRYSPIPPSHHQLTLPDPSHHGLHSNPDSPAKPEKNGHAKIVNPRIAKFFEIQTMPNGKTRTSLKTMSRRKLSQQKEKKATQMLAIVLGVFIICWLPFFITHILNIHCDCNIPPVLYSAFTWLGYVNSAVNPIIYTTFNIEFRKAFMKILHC
Method in brief: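 D2 receptor binding was read as % displacement of spiropiperidone, with test compound at 1000 nM unless stated otherwise. IC50 values used at least five concentrations per compound in triplicate. Each value is the mean of two replicate experiments differing by 5% or less.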

[3] = test system: Mus musculus; assay: Antagonism of apomorphine induced swimming was determined in female swiss -Wbster mice after (ip) administration of 80 mg/kg; format: functional
[4] = test system: Mus musculus; assay: Antagonism of apomorphine induced swimming was determined in female swiss -Webster mice after (ip) administration of 80 mg/kg; format: functional
[5] = test system: Mus musculus; assay: Antagonism of apomorphine induced climbing was determined in female swiss -Webster mice after (ip) administration of 40 mg/kg; format: functional; method in brief: as §1
[6] = test system: Mus musculus; assay: Antagonism of apomorphine induced climbing was determined in female swiss -Webster mice after (ip) administration of 80 mg/kg; format: functional; method in brief: as §1
[7] = test system: Mus musculus; assay: Antagonism of apomorphine induced climbing was determined in female swiss -Webster mice after (ip) administration of 10 mg/kg; format: functional; method in brief: as §1
[8] = target: D(2) dopamine receptor (Rattus norvegicus, UniProt P61169); assay: Inhibition of spiropiperidone binding at dopamine receptor D2 of rat.
D(2) dopamine receptor, sequence (P61169 whole entry): as above

[9] = test system: Mus musculus; assay: Antagonism of apomorphine induced swimming was determined in female swiss -Webster mice after (ip) administration of 20 mg/kg; format: functional
[10] = Number of animals showing dyskinesias was determined in haloperidol sensitized 2 cebus monkeys after (po) administration of 40 mg/kg; format: functional
Method in brief: (§2)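 Adult female and male Cebus monkeys sensitized with oral haloperidol 1 mg/kg once per week until dyskinetic reactions occurred. Test drug given orally (2 mL/kg) in 0.5% w/w hydroxypropylmethylcellulose with 0.1% w/w Tween 80 in distilled water, at least 2 weeks between treatments. Two observers watched continuously for 6-7 h, recording reaction type and severity every 30 min. Score is monkeys with dyskinesias/monkeys tested.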

[11] = test system: Mus musculus; assay: Antagonism of apomorphine induced swimming was determined in female swiss -Webster mice after (ip) administration of 40 mg/kg; format: functional
[12] = test system: Mus musculus; assay: Antagonism of apomorphine induced swimming was determined in female swiss -Webster mice after (ip) administration of 10 mg/kg; format: functional
[13] = test system: Mus musculus; assay: Antagonism of apomorphine induced swimming was determined in female swiss -Webster mice after (ip) administration of 5 mg/kg; format: functional
[14] = test system: Mus musculus; assay: Antagonism of apomorphine induced climbing was determined in female swiss -Webster mice after (ip) administration of 20 mg/kg; format: functional; method in brief: as §1
[15] = test system: Mus musculus; assay: Antagonism of apomorphine induced climbing was determined in female swiss -Webster mice after (ip) administration of 5 mg/kg; format: functional; method in brief: as §1
[16] = test system: Mus musculus; assay: Antagonism of apomorphine induced swimming was determined in female swiss -Wbster mice after (po) administration of 40 mg/kg; format: functional
[17] = test system: Mus musculus; assay: Antagonism of apomorphine induced climbing was determined in female swiss -Wbster mice after (ip) administration of 20 mg/kg; format: functional; method in brief: as §1
[18] = test system: Mus musculus; assay: Antagonism of apomorphine induced swimming was determined in female swiss -Wbster mice after (po) administration of 80 mg/kg; format: functional
[19] = test system: Mus musculus; assay: Antagonism of apomorphine induced climbing was determined in female swiss -Wbster mice after (ip) administration of 40 mg/kg; format: functional; method in brief: as §1
[20] = test system: Mus musculus; assay: Antagonism of apomorphine induced climbing was determined in female swiss -Wbster mice after (po) administration of 20 mg/kg; format: functional; method in brief: as §1
[21] = test system: Mus musculus; assay: Antagonism of apomorphine induced climbing was determined in female swiss -Wbster mice after (po) administration of 80 mg/kg; format: functional; method in brief: as §1
[22] = test system: Mus musculus; assay: Antagonism of apomorphine induced climbing was determined in female swiss -Wbster mice after (po) administration of 40 mg/kg; format: functional; method in brief: as §1
[23] = test system: Mus musculus; assay: Antagonism of apomorphine induced swimming was determined in female swiss -Wbster mice after (po) administration of 20 mg/kg; format: functional
[24] = test system: Mus musculus; assay: Antagonism of apomorphine induced climbing was determined in female swiss -Webster mice after (p.o.) +SKF525A administration of 20 mg/kg; format: functional; conditions: route oral; method in brief: as §1
[25] = test system: Mus musculus; assay: Antagonism of apomorphine induced climbing was determined in female swiss -Webster mice after (p.o.) +SKF525A administration of 10 mg/kg; format: functional; conditions: route oral; method in brief: as §1
[26] = test system: Mus musculus; assay: Antagonism of apomorphine induced climbing was determined in female swiss -Webster mice after (ip) administration of 2.5 mg/kg; format: functional; method in brief: as §1
[27] = test system: Mus musculus; assay: Antagonism of apomorphine induced climbing was determined in female swiss -Webster mice after (po) administration of 10 mg/kg; format: functional; method in brief: as §1
[28] = test system: Mus musculus; assay: Antagonism of apomorphine induced climbing was determined in female swiss -Webster mice after (p.o.) +SKF525A administration of 5 mg/kg; format: functional; conditions: route oral; method in brief: as §1
[29] = test system: Mus musculus; assay: Antagonism of apomorphine induced climbing was determined in female swiss -Webster mice after (po) administration of 20 mg/kg; format: functional; method in brief: as §1
[30] = test system: Mus musculus; assay: Antagonism of apomorphine induced climbing was determined in female swiss -Webster mice after (po) administration of 5 mg/kg; format: functional; method in brief: as §1
[31] = test system: Mus musculus; assay: Antagonism of apomorphine induced climbing was determined in female swiss -Wbster mice after (ip) administration of 10 mg/kg; format: functional; method in brief: as §1
[32] = Number of animals showing dyskinesias was determined in haloperidol sensitized 2 cebus monkeys after (po) administration of 20 mg/kg; format: functional; method in brief: as §2
[33] = Number of animals showing dyskinesias was determined in haloperidol sensitized 2 cebus monkeys after (po) administration of 80 mg/kg; format: functional; method in brief: as §2
[34] = Number of animals showing dyskinesias was determined in haloperidol sensitized 4 cebus monkeys after (po) administration of 40 mg/kg; format: functional; method in brief: as §2

SMILES: OCCOCCN1CCN(C2=Nc3cccc(F)c3Sc3ccccc32)CC1
- Activity [1]: 22
- % displacement of spiropiperidone [2]: 0%
- Activity [3]: 0

SMILES: c1ccc2c(c1)N=C(N1CCN(CC3CCCO3)CC1)c1ccccc1S2 (stereo not drawn)
- Activity [4]: 37
- Activity [5]: 7
- Activity [6]: 1
- Activity [7]: 9
- IC50 [8]: 417 nM
- Activity [9]: 16
- No of monkeys [10]: 2
- Activity [11]: 26
- Activity [12]: 7
- Activity [13]: 1
- Activity [14]: 2
- Activity [15]: 21

SMILES: OCCOCCN1CCN(C2=Nc3ccc(O)cc3Cc3ccccc32)CC1
- Activity [16]: 1
- Activity [17]: 21
- Activity [1]: 2
- Activity [18]: 3
- % displacement of spiropiperidone [2]: 25%
- Activity [19]: 17
- Activity [20]: 24
- Activity [21]: 10
- Activity [22]: 17
- Activity [23]: 1

SMILES: CN1CCN(C2=Nc3ccccc3Cc3ccccc32)CC1 [PERLAPINE]
- Activity [24]: 16
- Activity [7]: 7
- IC50 [8]: 2700 nM
- Activity [25]: 20
- Activity [26]: 9
- Activity [14]: 0
- Activity [27]: 9
- Activity [28]: 24
- Activity [29]: 2
- Activity [30]: 20
- Activity [15]: 9

SMILES: OCCOCCN1CCN(C2=Nc3cc(Cl)ccc3Cc3sccc32)CC1
- Activity [17]: 1
- Activity [1]: 3
- Activity [31]: 20
- % displacement of spiropiperidone [2]: 60%
- Activity [19]: 2
- No of monkeys [32]: 1

SMILES: COC[C@H](CN1CCN(C2=Nc3ccccc3Sc3ccccc32)CC1)OC
- Activity [4]: 13
- Activity [5]: 19
- Activity [6]: 1
- % displacement of spiropiperidone [2]: 10%
- Activity [11]: 3

SMILES: CN1CCN(C2=Nc3cc(Cl)ccc3Oc3ccccc32)CC1 [ISOLOXAPINE]
- Activity [5]: 20
- Activity [6]: 14
- % displacement of spiropiperidone [2]: 48%

SMILES: OCCOCCN1CCN(C2=Nc3cc(Cl)ccc3Cc3ccccc32)CC1
- Activity [16]: 1
- Activity [17]: 19
- Activity [1]: 2
- IC50 [8]: 1000 nM
- Activity [18]: 2
- No of monkeys [10]: 0
- Activity [19]: 6
- Activity [21]: 1
- No of monkeys [33]: 0
- Activity [22]: 26
- No of monkeys [32]: 0

SMILES: O=S1(=O)c2ccccc2N=C(N2CCN(CCOCCO)CC2)c2ccccc21
- Activity [4]: 0
- Activity [6]: 23

SMILES: OCCOCCN1CCN(C2=Nc3ccccc3Cc3sccc32)CC1
- Activity [5]: 21
- Activity [6]: 7

SMILES: OCC1COCC(CN2CCN(C3=Nc4ccccc4Sc4ccccc43)CC2)O1 (stereo not drawn)
- Activity [4]: 27
- Activity [5]: 7
- Activity [6]: 0
- Activity [9]: 0
- % displacement of spiropiperidone [2]: 4%
- No of monkeys [34]: 4
- Activity [11]: 8
- Activity [14]: 18
